Experiments:
[1] = tested on: Trypanosoma brucei brucei; test: Antitrypanosomal activity against diminazene-, pentamidine-, and melaminophenyl arsenical-resistant HAPT1-deficient Trypanosoma brucei brucei B48 after 3 days by alamar blue assay; type: functional, organism-based
How it was run: (§1)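 Bloodstream-form T. b. brucei (wild-type s427; TbAT1-KO, made from s427 by TbAT1 deletion; B48, selected from TbAT1-KO in vitro on pentamidine, lacking functional HAPT1). Cells were exposed to compound for 48 h, then resazurin (Alamar blue) was added for a further 24 h. A single fluorescence reading gave EC50.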

[2] = tested on: Trypanosoma brucei brucei; test: Antitrypanosomal activity against wild type Trypanosoma brucei brucei Lister 427 after 3 days by alamar blue assay; type: functional, organism-based; how it was run: as §1
[3] = tested on: Trypanosoma brucei rhodesiense; test: Antitrypanosomal activity against Trypanosoma brucei rhodesiense STIB900 infected in rat L6 cells after 72 hrs by alamar blue assay; type: functional, organism-based
[4] = tested on: Trypanosoma brucei brucei; test: Antitrypanosomal activity against diminazene aceturate-resistant TbAT1 gene-deficient Trypanosoma brucei brucei AT1-KO after 3 days by alamar blue assay; type: functional, organism-based; how it was run: as §1
[5] = Inhibition of Trypanosoma brucei brucei LAPT1 assessed as [3H]-pentamidine uptake after 120 secs by scintillation counting
How it was run: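 LAPT1 transport: late-log trypanosomes from HMI-9/10% FBS culture washed into pH 7.3 HEPES-bicarbonate-glucose buffer; 1 μM final [³H]-pentamidine uptake over 120 s with competitor. Uptake terminated with 2 mM ice-cold pentamidine and oil centrifugation; counted by scintillation, Ki from sigmoid curves; triplicate, at least three separate occasions.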

[6] = Inhibition of Trypanosoma brucei brucei HAPT1 assessed as [3H]-pentamidine uptake after 60 secs by scintillation counting
How it was run: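 HAPT1 transport: late-log T. b. brucei grown in HMI-9 + 10% FBS, washed into HEPES/bicarbonate assay buffer with 14 mM glucose, pH 7.3. [³H]-pentamidine at 30 nM final for 60 s with inhibitor; stopped with 2 mM ice-cold unlabeled pentamidine and spin through oil. Scintillation counting, sigmoid fit for Ki; triplicates, ≥3 independent experiments.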

[7] = tested on: L6; test: Cytotoxicity against rat L6 cells after 72 hrs by alamar blue assay; type: cell-based
[8] = tested on: Trypanosoma brucei brucei; test: Resistance factor, ratio of EC50 for diminazene aceturate-resistant TbAT1 gene-deficient Trypanosoma brucei brucei AT1-KO to EC50 for wild type Trypanosoma brucei brucei Lister 427; type: functional
How it was run: (§2)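 Resistance factor is the EC50 in the resistant line (TbAT1-KO or B48) divided by the EC50 in wild-type s427. […] Resistant and wild-type EC50s were compared by Student t-test.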

[9] = Selectivity index, ratio of EC50 for human HEK cells to EC50 for wild type Trypanosoma brucei brucei Lister 427; type: toxicity, cell-based, HEK293; conditions: for selectivity ratio: HEK cells, read-out: Ratio EC50; for Ratio EC50: hek293
How it was run: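 Ratio of EC₅₀ in HEK cells to EC₅₀ in wild-type T. b. brucei s427, both from resazurin assays.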

[10] = Selectivity index, ratio of EC50 for rat L6 cells to EC50 for Trypanosoma brucei rhodesiense STIB900; type: toxicity, cell-based; conditions: for selectivity ratio: L6 cells, read-out: Ratio EC50; for Ratio EC50: l6
How it was run: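 Ratio of EC₅₀ in L6 cells to EC₅₀ against T. b. rhodesiense STIB900, both from Alamar blue assays.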

[11] = tested on: Trypanosoma brucei brucei; test: Resistance factor, ratio of EC50 for diminazene-, pentamidine-, and melaminophenyl arsenical-resistant HAPT1-deficient Trypanosoma brucei brucei B48 to EC50 for wild type Trypanosoma brucei brucei Lister 427; type: functional; how it was run: as §2
[12] = Cytotoxicity against human HEK cells after 3 days by alamar blue assay; type: cell-based, HEK293
How it was run: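 Human embryonic kidney cells tested by resazurin (Alamar blue) assay: 48 h with compound, then 24 h more after dye addition, single reading; EC₅₀ derived.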

[13] = Trypanosoma brucei, Lister 427, 72 h
[14] = Trypanosoma brucei, STIB900, 72 h
[15] = Trypanosoma brucei, AT1-KO, 72 h

Structure (SMILES)	EC50 ([1]; Trypanosoma brucei, B48, 72 h) [µM]	EC50 [2, 13] [µM]	EC50 [3, 14] [µM]	EC50 [4, 15] [µM]	Ki [5] [µM]	Ki [6] [µM]	EC50 ([7]; Rattus norvegicus, L6, 72 h) [µM]	Ratio EC50 [8]	selectivity ratio [9]	selectivity ratio [10]	Ratio EC50 [11]	EC50 ([12]; Homo sapiens, HEK293, 72 h) [µM]	EC50 [1] [µM]	EC50 [2] [µM]	Ratio EC50 [9]	Ratio EC50 [10]	EC50 [3] [µM]	EC50 [4] [µM]	EC50 ([7]; l6) [µM]	EC50 ([12]; hek293) [µM]
C[P+](C)(C)Cc1ccc(C(=O)c2ccc(C[P+](C)(C)C)cc2)cc1	> 100	> 100	127	> 100	> 250	> 250	> 173	–	–	–	–	–	–	–	–	–	–	–	–	–
Cc1ccc([P+](Cc2ccc(Cc3ccc(C[P+](c4ccccc4)(c4ccccc4)c4ccc(C)cc4)cc3)cc2)(c2ccccc2)c2ccccc2)cc1.[Br-].[Br-]	0.18	0.24	0.2	0.19	20	–	4.47	0.8	> 1250	22	0.7	> 300	–	–	–	–	–	–	–	–
N=C(N)c1ccc(OCCCCCOc2ccc(C(=N)N)cc2)cc1 [PENTAMIDINE]	0.567	0.008	–	0.009	56.2	0.036	–	1.1	–	–	70.9	–	–	–	–	–	–	–	–	–
Cc1ccc(C[P+](c2ccccc2)(c2ccccc2)c2ccccc2)cc1.[Br-]	–	–	–	–	25	–	–	0.8	–	–	0.5	–	0.022	0.043	> 7000	35.5	0.364	0.033	12.9	–
O=C(c1ccc(C[P+](C2CCCCC2)(C2CCCCC2)C2CCCCC2)cc1)c1ccc(C[P+](C2CCCCC2)(C2CCCCC2)C2CCCCC2)cc1.[Br-].[Br-]	0.25	0.14	0.197	0.23	39	–	32.7	1.6	> 2100	166	1.8	> 300	–	–	–	–	–	–	–	–
O=C(c1ccc(C[P+](c2ccccc2)(c2ccccc2)c2ccccc2)cc1)c1ccc(C[P+](c2ccccc2)(c2ccccc2)c2ccccc2)cc1.[Br-].[Br-]	0.38	0.24	0.26	0.36	49	–	73.3	1.5	> 1250	282	1.6	> 300	–	–	–	–	–	–	–	–
CCCCCC[P+](CCCCCC)(CCCCCC)Cc1ccc(C(=O)c2ccc(C[P+](CCCCCC)(CCCCCC)CCCCCC)cc2)cc1.[Br-].[Br-]	0.035	0.038	0.112	0.047	25	–	1.11	1.2	438	10	0.9	16.6	–	–	–	–	–	–	–	–
O=C(c1ccc(C[P+](c2ccccc2)(c2ccccc2)C2CCCCC2)cc1)c1ccc(C[P+](c2ccccc2)(c2ccccc2)C2CCCCC2)cc1.[Br-].[Br-]	0.33	0.3	0.43	0.41	19	–	65.8	1.4	> 1000	155	1.1	> 300	–	–	–	–	–	–	–	–
Cc1ccc([P+](Cc2ccc(CCCc3ccc(C[P+](c4ccc(C)cc4)(c4ccc(C)cc4)c4ccc(C)cc4)cc3)cc2)(c2ccc(C)cc2)c2ccc(C)cc2)cc1.[Cl-].[Cl-]	–	–	–	–	–	–	–	0.7	–	–	0.6	–	0.062	0.1	127	27.3	0.063	0.066	1.72	12.7
C[P+](Cc1ccc(C(=O)c2ccc(C[P+](C)(c3ccccc3)c3ccccc3)cc2)cc1)(c1ccccc1)c1ccccc1.[Br-].[Br-]	2.05	1.53	0.656	2.08	–	–	116	1.4	> 200	177	1.3	> 300	–	–	–	–	–	–	–	–
Cc1cccc([P+](Cc2ccc(Cc3ccc(C[P+](c4cccc(C)c4)(c4cccc(C)c4)c4cccc(C)c4)cc3)cc2)(c2cccc(C)c2)c2cccc(C)c2)c1.[Br-].[Br-]	0.13	0.14	0.231	0.14	–	–	0.939	1	524	4	0.9	72.6	–	–	–	–	–	–	–	–
Cc1ccc([P+](Cc2ccc(S(=O)(=O)c3ccc(C[P+](c4ccc(C)cc4)(c4ccc(C)cc4)c4ccc(C)cc4)cc3)cc2)(c2ccc(C)cc2)c2ccc(C)cc2)cc1.[Br-].[Br-]	0.27	0.23	0.173	0.253	–	–	22	1.1	> 1300	127	1.2	> 300	–	–	–	–	–	–	–	–
CC(=O)N(c1ccc(C[P+](c2ccc(C)cc2)(c2ccc(C)cc2)c2ccc(C)cc2)cc1)c1ccc(C[P+](c2ccc(C)cc2)(c2ccc(C)cc2)c2ccc(C)cc2)cc1.[Br-].[Br-]	0.29	0.32	0.159	0.3	3.6	9.2	21.8	0.9	> 930	137	0.9	> 300	–	–	–	–	–	–	–	–
Cc1ccc([P+](Cc2ccc(Oc3ccc(C[P+](c4ccccc4)(c4ccccc4)c4ccc(C)cc4)cc3)cc2)(c2ccccc2)c2ccccc2)cc1.[Br-].[Br-]	0.064	0.082	0.142	0.077	–	–	3.34	0.9	2930	23	0.8	240	–	–	–	–	–	–	–	–
CC(C)C[P+](Cc1ccc(Cc2ccc(C[P+](CC(C)C)(CC(C)C)CC(C)C)cc2)cc1)(CC(C)C)CC(C)C.[Br-].[Br-]	0.88	0.7	0.326	0.88	–	–	45.9	1.3	> 429	141	1.3	> 300	–	–	–	–	–	–	–	–
COc1ccccc1[P+](Cc1ccc(Oc2ccc(C[P+](c3ccccc3OC)(c3ccccc3OC)c3ccccc3OC)cc2)cc1)(c1ccccc1OC)c1ccccc1OC.[Br-].[Br-]	0.045	0.056	0.153	0.057	–	–	1.27	1	2520	8	0.8	141	–	–	–	–	–	–	–	–
O=C(c1ccc(C[P+](c2ccc(F)cc2)(c2ccc(F)cc2)c2ccc(F)cc2)cc1)c1ccc(C[P+](c2ccc(F)cc2)(c2ccc(F)cc2)c2ccc(F)cc2)cc1.[Br-].[Br-]	1.24	0.85	0.45	2.1	–	–	77.4	2.5	> 350	172	1.5	> 300	–	–	–	–	–	–	–	–
Cc1ccccc1[P+](Cc1ccc(C(=O)c2ccc(C[P+](c3ccccc3)(c3ccccc3)c3ccccc3C)cc2)cc1)(c1ccccc1)c1ccccc1.[Br-].[Br-]	0.22	0.2	0.16	0.24	–	–	14	1.2	1100	88	1.1	214	–	–	–	–	–	–	–	–
Cc1ccc([P+](Cc2ccc(C(=O)c3ccc(C[P+](c4ccccc4)(c4ccccc4)c4ccc(C)cc4)cc3)cc2)(c2ccccc2)c2ccccc2)cc1.[Br-].[Br-]	0.183	0.18	0.26	0.182	–	–	16.3	1	1450	62	1	261	–	–	–	–	–	–	–	–
